Experimental data reported in article PMC6463402 (Current Radiopharmaceuticals, 2019).
Where two headings read alike, the source gives them in different places. Each block holds one molecule with its values, some of them ahead of it.

Tests used:
[1] = cited from earlier work
Aβ = details: cited from earlier work
Stability in plasma = type: in vitro ADME, human; details: 2 h incubation at 37 °C
Aβ plaques = Aβ plaques (Homo sapiens, UniProt P05067); assay: In vitro binding assays with Aβ plaques; parameters: species or system 3xTg-AD mice
Protein binding assay = type: in vitro ADME; details: human plasma, gel filtration
In short: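 Human plasma (1 mL) with 100 μL radiotracer was incubated at 37 °C for 120 min. At 30, 60 and 120 min, 50 μL was applied to pre-spun G-50 size-exclusion spin columns, left 2 min, and centrifuged 2 min at 3300 rpm, 4 °C. Column (free) and eluate (bound) activity were gamma-counted. The blank used 0.1 M phosphate buffer instead of plasma, at 120 min.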

[2] = Lipophilicity, n-octanol/phosphate buffer partition coefficient; type: physicochemical; details: n-octanol/phosphate buffer 0.1 mol/L, pH 7.4; mean of two batches in triplicate
APPSwe/PS1dE9 mice = assay: PET/CT imaging, transgenic mice; type: in vivo; details: static PET at 30 min, n=3, no statistical significance
In short: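 Male APPSwe/PS1dE9 transgenic mice (aged 12 months) and male C57BL/6 controls (aged 13 months) under isoflurane received 30-37 MBq i.v. via tail vein. PET/CT images were fused with a brain-template atlas to give regional values. In static images, regional SUV was normalised to brain stem (n=3). Transgenic and control regions were compared by Student's t-test, α=0.05.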

[3] = Stability in the final formulation; type: physicochemical; details: 6 h, room temperature
In short: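 Three samples of the formulated tracer, a filtered ethanol/saline formulation with phosphate and Tween 80, were held at room temperature. Each was analysed at 0, 1, 2, 3, 4, 5 and 6 h by radio-HPLC on C18 with MeCN:H2O 75:25 at 1 mL/min, using UV 215 nm and gamma detectors. Radiochemical purity was taken as the tracer peak area relative to total radioactivity.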

C57BL/6 mice = assay: PET/CT imaging, control healthy mice; type: in vivo; details: wild-type mice, i.v.
In short: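 Male C57BL/6 controls (aged 13 months), anaesthetised with 4-5% isoflurane (1-2% maintenance), received 30-37 MBq via lateral tail vein. Dynamic PET ran 120 min, framed 10x2 min, 5x5 min and 5x15 min, with CT at 45 kVp for anatomy. Decay-corrected PET was fused with CT and an MRI mouse brain template holding predefined brain regions of interest.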

[4] = Biodistribution study and non-compartmental pharmacokinetics; type: in vivo, Balb/C mice; details: i.v.
In short: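 Thirty healthy male Balb/C mice (10-12 weeks, 28.5±2.0 g) in 6 groups of 5 received 20-40 MBq i.v. via lateral tail vein. Blood was collected and mice were killed at 5, 15, 30, 45, 70 and 180 min. Organs were removed, washed with saline, dried and weighed, and radioactivity was well-counted. Plasma PK parameters came from non-compartmental analysis, reported as mean and standard deviation.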

[5] = brain serial sections of 3xTg-AD mice
[6] = plasma of healthy Balb/C male mice, NCA

Aβ plaques, sequence (P05067 672-713): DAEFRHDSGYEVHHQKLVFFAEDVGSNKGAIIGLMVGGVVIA

Structure (SMILES): CNc1ccc(/C=C/c2ccc(OCCOCCOCCF)cc2)cc1 [[^18F]Florbetaben, BAY94-9172]
- Log P [1]: 2.41 [65]
- Kd (Aβ; AD brain homogenates ref 60): 16 nM

Structure (SMILES): CNc1ccc(-c2nc3ccc(O)cc3s2)cc1F [[^18F]Flutemetamol, GE-067]
- Log P [1]: 1.7 [64]
- Kd (Aβ; AD brain homogenates ref 59): 6.7 nM

Structure (SMILES): CNc1ccc(/C=C/c2ccc(OCCOCCOCCF)nc2)cc1 [[^18F]Florbetapir, AV-45]
- Kd (Aβ; AD brain homogenates ref 62): 3.72 nM

- stability in fresh human plasma (Stability in plasma): not degraded
- Kd (Aβ plaques): 0.16 nM
- Bmax (Aβ plaques; [5]): 119.4 nM
- fold higher BP than [^11C]PIB (Aβ plaques; [5]): 3 folds
- fold higher affinity for Aβ plaques compared with [^11C]PIB (Aβ plaques; [5]): 6 fold
- plasma protein binding (PPB) (Protein binding assay): high PPB percentage
- log Poct/PBS [2]: 2.46 ± 0.06
- stability (radiochemical purity) of final formulation [3]: did not significantly change
- time of maximum activity in brain (dynamic PET) (C57BL/6 mice): 2 min
- bone uptake ([4]; healthy Balb/C mice): relatively high bone uptake
- uptake in kidneys and liver ([4]; healthy Balb/C mice): high uptake values
- brain uptake (washout/clearance) ([4]; healthy Balb/C mice, 60 min): 0.11±0.03 %ID/g
- T1/2 (plasma) [4, 6]: 37 ± 10 min
- Vss [4, 6]: 10.3 ± 2.9 mL
- Vss/kg [4, 6]: 0.372 ± 0.11 L/kg
Structure (SMILES): COc1ccc2cc(CCC[18F])ccc2c1 [[^18F]Amylovis, 2-(3-[^18F]fluoropropyl)-6-methoxynaphthalene]
- uptake in cortex, transgenic vs control healthy mice (SUVr to brain stem) (APPSwe/PS1dE9 mice): slightly incremented uptake
